Assay results gathered from unrelated publications.
Each line is one published result; the experiments were not run side by side.
SLC22A12: Solute carrier family 22 member 12 (SLC22A12, Homo sapiens, UniProt Q96S37)
CSNK1A1: Casein kinase I isoform alpha (CSNK1A1, Homo sapiens, UniProt P48729)
HDAC10: Polyamine deacetylase HDAC10 (HDAC10, Homo sapiens, UniProt Q969S8)
HDAC7: Histone deacetylase 7 (HDAC7, Homo sapiens, UniProt Q8WUI4)
PLA2G6: 85/88 kDa calcium-independent phospholipase A2 (PLA2G6, Homo sapiens, UniProt O60733)
SLC22A2: Solute carrier family 22 member 2 (SLC22A2, Homo sapiens, UniProt O15244)

target	test	system	conditions	IC50 [nM]	Structure (SMILES)
SLC22A12	transporter uptake, inhibitor, radiometric		oocytes	18	CCc1oc2cc(F)ccc2c1C(=O)c1cc(Br)c(O)c(Br)c1
Kallikrein-1 (KLK1, Homo sapiens, UniProt P06870)	enzyme activity, inhibitor			3900	CC(=O)N[C@@H](CC(C)C)C(=O)N[C@@H](CC(C)C)C(=O)N[C@H](C=O)CCCNC(=N)N
CSNK1A1	enzyme activity, inhibitor, ADP detection			730	N#Cc1ccn2nc(-c3ccc(F)cc3)c(-c3ccncc3)c2c1
HDAC10	enzyme activity, inhibitor, fluorescence			15	O=C1CCC(c2ccc(OCC(=O)OCCCCc3cn(CCCCCCN4CCc5c(c6ccccc6n5Cc5ccc(C(=O)NO)cc5)C4)nn3)cc2)C(=O)N1 (centres unmarked)
HDAC7	enzyme activity, inhibitor			> 10000	COc1ccc(N(Cc2nc(-c3ccc(F)cc3)cs2)C(=O)CCCCCC(=O)NO)cc1
CSNK1A1	enzyme activity, inhibitor, ADP detection			3100	Oc1ccccc1-c1n[nH]cc1-c1ccnc2ccccc12
Histone-lysine N-methyltransferase SETD2 (SETD2, Homo sapiens, UniProt Q9BYW2)	enzyme activity, inhibitor			2110	Nc1ncnc2c1ncn2[C@@H]1O[C@H](CSCC[C@H](N)C(=O)O)[C@@H](O)[C@H]1O
CSNK1A1	enzyme activity, inhibitor, ADP detection			> 30000	c1ccc(-c2occc2-c2ccnc3ccccc23)nc1
HDAC10	enzyme activity, inhibitor, fluorescence			7	CN(CCCCCCNC(=O)CNc1cccc2c1C(=O)N(C1CCC(=O)NC1=O)C2=O)Cc1cn(Cc2ccc(C(=O)NO)cc2)c2ccccc12 (centres unmarked)
CSNK1A1	enzyme activity, inhibitor, ADP detection			8700	CC(C)(C)c1ccn2nc(-c3ccc(F)cc3)c(-c3ccncc3)c2c1
SLC22A12	transporter uptake, inhibitor, radiometric			5560	CCCS(=O)(=O)NC(=O)c1cc2ccccc2n1Cc1ccc(C2CC2)c2ccccc12
PLA2G6	enzyme activity, inhibitor			41200	O=CCCCCCCCC(=O)C(F)(F)F
SLC22A12	transporter uptake, inhibitor, radiometric			13800	O=C(O)CCc1nccc2c3ccccc3n(Cc3ccc(Br)c4ccccc34)c12
CSNK1A1	enzyme activity, inhibitor, ADP detection			5500	Fc1ccc(-c2nn3cccc(F)c3c2-c2ccncc2)cc1
HDAC7	enzyme activity, inhibitor			48	O=C(NO)c1ccc(Cn2cnc3c(Nc4ccc(Cl)cc4)ncnc32)cc1
CSNK1A1	enzyme activity, inhibitor, ADP detection			> 30000	c1ccc(-c2n[nH]cc2-c2ccncn2)nc1
SLC22A12	transporter uptake, inhibitor, radiometric			5800	O=C(NS(=O)(=O)C1CC1)c1cc2ccccc2n1Cc1ccc(C2CC2)c2ccccc12
CSNK1A1	enzyme activity, inhibitor, ADP detection			1500	Cn1cc(-c2ccnc3ccccc23)c(-c2ccccn2)n1
CSNK1A1	enzyme activity, inhibitor, ADP detection			2400	COc1ccc2c(-c3ccncc3)c(-c3ccc(F)cc3)nn2c1
SLC22A2	transporter uptake, inhibitor, radiometric	HEK293		> 1000	CC(C)NC(=O)COc1cccc(-c2nc(Nc3ccc4[nH]ncc4c3)c3ccccc3n2)c1
HDAC10	enzyme activity, inhibitor, fluorescence			12	CN(CCCCCCNC(=O)COc1ccc(C2CCC(=O)NC2=O)cc1)Cc1cn(Cc2ccc(C(=O)NO)cc2)c2ccccc12 (centres unmarked)
CSNK1A1	enzyme activity, inhibitor, ADP detection			3400	c1coc(-c2n[nH]cc2-c2ccnc3ccccc23)c1
CSNK1A1	enzyme activity, inhibitor, ADP detection			2100	COc1ccn2nc(-c3ccc(F)cc3)c(-c3ccncc3)c2c1
PLA2G6	enzyme activity, inhibitor			630	O=C(CCCCc1ccc(CO)cc1)C(F)(F)C(F)(F)F
Cannabinoid receptor 2 (CNR2, Homo sapiens, UniProt P34972)	cAMP, antagonist			3780	NC(=O)c1nnn(Cc2cc(Cl)c(C(=O)c3ccc(Cl)cc3)c(Cl)c2)c1N
HDAC7	enzyme activity, inhibitor			> 10000	COc1ccc(N(Cc2csc(-c3ccc(Br)cc3)n2)C(=O)CCCCCC(=O)NO)cc1
CSNK1A1	enzyme activity, inhibitor, ADP detection			2400	Fc1ccc(-c2nn3cc(F)ccc3c2-c2ccncc2)cc1
SLC22A12	transporter uptake, inhibitor, radiometric			14000	Cc1ccc(S(=O)(=O)NC(=O)c2cc3ccccc3n2Cc2ccc(C3CC3)c3ccccc23)cc1
SLC22A2	transporter uptake, inhibitor, fluorescence			88.2	Cc1cc(N)c2ccccc2[n+]1CCCCCCCCCC[n+]1c(C)cc(N)c2ccccc21
